The source of these data is ChEMBL document CHEMBL4145697, “Replacement of a Naphthalene Scaffold in Kelch-like ECH-Associated Protein 1 (KEAP1)/Nuclear Factor (Erythroid-derived 2)-like 2 (NRF2) Inhibitors” (J Med Chem, 2018).

A short description of data set [1]: Kinetic solubility in pH 7.4 incubated for 1 hr by HPLC method. The data set is classed as physicochemical. To be noted: buffer, read-out: Kinetic_solubility.
Data set [2] can be described thus: Stability in mouse liver microsomes assessed as compound remaining level at 200 uM incubated for 20 mins by LC-MS method. The data set is classed as ADME, microsome. To be noted: read-out: Stability. On the technique in general: Microsomes from liver hold many membrane-bound enzymes, among them those of drug oxidation.
The target of the next data set is Keap1/Nrf2 (Homo sapiens, UniProt Q14145). The data set is described as follows: Inhibition of Keap1 Kelch domain (unknown origin) /Nrf2 (unknown origin) interaction using fluorescein-labeled 9-mer peptide containing NRF2 Neh2 domain ETGE motif by fluorescence anisotropy assay. It counts as protein assay.
Chain of Keap1/Nrf2 (Q16236 whole entry, the tested form may be a part): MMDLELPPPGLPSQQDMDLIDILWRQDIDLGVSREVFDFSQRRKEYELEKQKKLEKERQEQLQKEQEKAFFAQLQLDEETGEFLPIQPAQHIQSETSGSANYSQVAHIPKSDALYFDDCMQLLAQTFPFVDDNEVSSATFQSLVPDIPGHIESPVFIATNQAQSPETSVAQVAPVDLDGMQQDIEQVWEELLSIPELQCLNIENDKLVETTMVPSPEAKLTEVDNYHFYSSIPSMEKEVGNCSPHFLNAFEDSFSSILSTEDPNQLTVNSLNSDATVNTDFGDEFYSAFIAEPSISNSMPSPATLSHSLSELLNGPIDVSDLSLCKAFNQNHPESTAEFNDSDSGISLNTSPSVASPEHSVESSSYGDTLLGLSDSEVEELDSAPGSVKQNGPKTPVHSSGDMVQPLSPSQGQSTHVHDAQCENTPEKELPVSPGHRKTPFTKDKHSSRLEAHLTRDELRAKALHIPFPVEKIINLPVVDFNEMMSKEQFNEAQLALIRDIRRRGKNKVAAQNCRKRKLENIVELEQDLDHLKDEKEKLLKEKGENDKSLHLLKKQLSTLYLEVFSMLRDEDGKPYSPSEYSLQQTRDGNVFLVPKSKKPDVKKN
Chain of Keap1/Nrf2 (Q14145 whole entry, the tested form may be a part): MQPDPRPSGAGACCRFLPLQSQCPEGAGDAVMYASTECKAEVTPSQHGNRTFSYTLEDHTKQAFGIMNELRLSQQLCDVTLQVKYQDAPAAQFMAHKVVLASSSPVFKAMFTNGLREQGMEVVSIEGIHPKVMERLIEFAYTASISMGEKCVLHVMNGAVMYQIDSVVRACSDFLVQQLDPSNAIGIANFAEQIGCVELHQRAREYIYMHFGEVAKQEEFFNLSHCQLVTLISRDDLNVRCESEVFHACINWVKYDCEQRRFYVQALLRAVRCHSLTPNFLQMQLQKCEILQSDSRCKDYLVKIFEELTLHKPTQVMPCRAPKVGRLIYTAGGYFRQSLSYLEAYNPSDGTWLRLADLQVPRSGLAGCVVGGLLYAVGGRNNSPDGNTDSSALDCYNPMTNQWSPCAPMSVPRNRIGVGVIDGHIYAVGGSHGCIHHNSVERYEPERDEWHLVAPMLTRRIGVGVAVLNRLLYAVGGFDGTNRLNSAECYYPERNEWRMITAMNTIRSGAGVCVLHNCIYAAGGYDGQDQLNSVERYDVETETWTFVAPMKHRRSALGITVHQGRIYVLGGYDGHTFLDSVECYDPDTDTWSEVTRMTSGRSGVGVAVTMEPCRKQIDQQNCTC
The test system of data set [3] is Salmonella typhimurium. Description: Cytotoxicity in Salmonella typhimurium TA98 at 1.5 to 1000 ug/well. As to conditions: salmonella enterica subsp. enterica serovar typhimurium. The data set is classed as organism-based. An outline of the steps:
(§1)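 Mini-Ames plate incorporation; compounds dissolved in DMSO, tested at 1.5–1000 µg/well with and without Aroclor 1254-induced rat liver S9, alongside solvent and positive controls. Cells in top agar over minimal glucose agar; triplicate wells (vehicle sextuplicate), 37 ± 2 °C for 48–72 h. Cytotoxicity scored as fewer revertants per well and/or thinning or loss of background lawn relative to negative control.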

Data set [4] has as its system Salmonella typhimurium. Description: Cytotoxicity in Salmonella typhimurium TA100 at 1.5 to 1000 ug/well. It counts as organism-based. To be noted: salmonella enterica subsp. enterica serovar typhimurium. The gist of the method:
as §1

The subject of data set [5] is Salmonella typhimurium. The data set is described as follows: Cytotoxicity in Salmonella typhimurium TA1535 at 1.5 to 1000 ug/well. The data set is classed as organism-based. To be noted: salmonella enterica subsp. enterica serovar typhimurium. An outline of the steps:
as §1

For data set [6], the system named is Salmonella typhimurium. The data set is described as follows: Cytotoxicity in Salmonella typhimurium TA1537 at 1.5 to 1000 ug/well. As to conditions: salmonella enterica subsp. enterica serovar typhimurium. The data set is classed as organism-based. The gist of the method:
as §1

The subject of another data set is Escherichia coli. The data set is described as follows: Cytotoxicity in Escherichia coli WP2 uvrA (pKM101) at 1.5 to 1000 ug/well. It counts as organism-based. As to conditions: in vivo. The gist of the method:
as §1

Data set [7] has as its system Salmonella typhimurium. The data set is described as follows: Mutagenicity in Salmonella typhimurium TA98 assessed as increase in number of revertant colonies at 1.5 to 1000 ug/well in presence of rat liver S9 fractions incubated for 48 to 72 hrs. As to conditions: salmonella enterica subsp. enterica serovar typhimurium. It counts as toxicity, organism-based. The gist of the method:
(§2)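 Reverse mutation at histidine locus in top agar (0.6% agar, 0.5% NaCl, histidine/biotin) with Aroclor 1254-induced rat liver S9 mix; DMSO vehicle, doses 1.5–1000 µg/well. Plated in triplicate wells (vehicle sextuplicate) on minimal glucose agar, 37 ± 2 °C for 48–72 h. Revertant colonies counted manually; fold-change over DMSO, p-values by two-tailed t-test.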

Data set [8] concerns Salmonella typhimurium. The data set is described as follows: Mutagenicity in Salmonella typhimurium TA100 assessed as increase in number of revertant colonies at 1.5 to 1000 ug/well in presence of rat liver S9 fractions incubated for 48 to 72 hrs. The data set is classed as toxicity, organism-based. As to conditions: salmonella enterica subsp. enterica serovar typhimurium. The gist of the method: as §2

A short description of data set [9]: Lipophilicity, log D of the compound. It counts as physicochemical. To be noted: octanol/water.
A short description of data set [10]: Stability in human liver microsomes assessed as compound remaining level at 1 uM incubated for 20 mins by LC-MS method.
The nature of data set [11]: Stability in mouse liver microsomes assessed as compound remaining level at 1 uM incubated for 20 mins by LC-MS method.
The target of data set [12] is Kelch-like ECH-associated protein 1 (Homo sapiens, UniProt Q14145). Description: Binding affinity to Keap1 Kelch domain (unknown origin) by surface plasmon resonance assay.
Chain of Kelch-like ECH-associated protein 1 (Q14145 whole entry, the tested form may be a part): as above
Data set [13] has as its target T1, Keap1/Nrf2 (Homo sapiens) (UniProt Q16236+Q14145). The data set is described as follows: Inhibition of Keap1/Nrf2 interaction in human HaCaT cells assessed as increase in NRF2 nuclear accumulation at 10 uM incubated for 6 hrs by immunoblot assay. It counts as cell-based. A general note: A western blot detects proteins with antibodies after separation by electrophoresis.

Data set [14] deals with T1, Keap1/Nrf2 (Homo sapiens). Description: Inhibition of Keap1/Nrf2 interaction in human HaCaT cells assessed as increase in NRF2 nuclear accumulation at 10 uM incubated for 24 hrs by immunoblot assay. The data set is classed as cell-based.
Data set [15] concerns the target T1, Keap1/Nrf2 (Homo sapiens). The data set is described as follows: Inhibition of Keap1/Nrf2 interaction in human HaCaT cells assessed as increase in HMOX1 gene expression at 10 uM incubated for 6 hrs by qPCR method. It counts as cell-based.
Data set [16] deals with T1, Keap1/Nrf2 (Homo sapiens). The data set is described as follows: Inhibition of Keap1/Nrf2 interaction in human HaCaT cells assessed as increase in GCLM gene expression at 10 uM incubated for 6 hrs by qPCR method. It counts as cell-based. On the technique in general: In qPCR the cycle at which signal appears reflects the starting amount.
Data set [17] has as its target T1, Keap1/Nrf2 (Homo sapiens). The data set is described as follows: Inhibition of Keap1/Nrf2 interaction in human HaCaT cells assessed as increase in GCLC gene expression at 10 uM incubated for 6 hrs by qPCR method. It counts as cell-based.
Data set [18] deals with T1, Keap1/Nrf2 (Homo sapiens). Description: Inhibition of Keap1/Nrf2 interaction in human HaCaT cells assessed as increase in NQO1 gene expression at 10 uM incubated for 24 hrs by qPCR method. It counts as cell-based.
For data set [19], the target named is T1, Keap1/Nrf2 (Homo sapiens). The data set is described as follows: Inhibition of Keap1/Nrf2 interaction in human HaCaT cells assessed as increase in HMOX1 gene expression at 10 uM incubated for 24 hrs by qPCR method. The data set is classed as cell-based.
The target of data set [20] is T1, Keap1/Nrf2 (Homo sapiens). The data set is described as follows: Inhibition of Keap1/Nrf2 interaction in human HaCaT cells assessed as increase in GCLM gene expression at 10 uM incubated for 24 hrs by qPCR method. It counts as cell-based.
Data set [21] has as its target T1, Keap1/Nrf2 (Homo sapiens). Description: Inhibition of Keap1/Nrf2 interaction in human HaCaT cells assessed as increase in GCLC gene expression at 10 uM incubated for 24 hrs by qPCR method. It counts as cell-based.
Data set [22] addresses T1, Keap1/Nrf2 (Homo sapiens). Description: Inhibition of Keap1/Nrf2 interaction in human HaCaT cells assessed as increase in NQO1 gene expression at 10 uM incubated for 6 hrs by qPCR method. It counts as cell-based.
Data set [23] has as its system HaCaT. The data set is described as follows: Effect on SOD2 gene expression in human HaCaT cells at 10 uM incubated for 6 hrs by qPCR method. It counts as ADME, cell-based.
Data set [24] deals with HaCaT. The data set is described as follows: Effect on SOD2 gene expression in human HaCaT cells at 10 uM incubated for 24 hrs by qPCR method. The data set is classed as ADME, cell-based.
For data set [25], the target named is T1, Keap1/Nrf2 (Homo sapiens). The data set is described as follows: Inhibition of Keap1/Nrf2 interaction in human HaCaT cells assessed as increase in NQO1 protein expression at 10 uM incubated for 6 hrs by Western blot method. The data set is classed as cell-based. The gist of the method:
(§3)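 HaCaT cells in DMEM, 10% FBS, 1% antibiotics, treated at 70–80% confluence with 10 μM compound or DMSO for 6 or 24 h in complete medium. Lysates (~40 μg protein) resolved by 10% SDS-PAGE, immunoblotted for NQO1; bands quantified against GAPDH, vehicle set to one arbitrary unit.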

Data set [26] has as its target T1, Keap1/Nrf2 (Homo sapiens). Description: Inhibition of Keap1/Nrf2 interaction in human HaCaT cells assessed as increase in NQO1 protein expression at 10 uM incubated for 24 hrs by Western blot method. It counts as cell-based. An outline of the steps: as §3

≈ marks a conversion by molar mass, not a printed value. Calls of active or inactive are those of the source. No cut-off for these calls is given here.

T1 sequence (Q14145 whole entry, looked up): as the sequence (Q14145 whole entry, the tested form may be a part) above
T1 sequence (Q16236 whole entry, looked up): as the sequence (Q16236 whole entry, the tested form may be a part) above

`COc1ccc(S(=O)(=O)N(CC(N)=O)c2ccc(N(CC(N)=O)S(=O)(=O)c3ccc(OC)cc3)c3ccccc23)cc1`: in data set [1], the solubility kinetic at 1 h is 22 µM (≈ 13.5 µg/mL). For the same compound, the remaining at 20 min, 200 µM in data set [2] was 0%.
For `COc1ccc(S(=O)(=O)N(CC(=O)O)Cc2ccccc2CN(CC(=O)O)S(=O)(=O)c2ccc(OC)cc2)cc1`, at Keap1/Nrf2, the IC50 (as a rule, the midpoint of a concentration-inhibition curve) is over 25000 nM.
Still for that read-out and setting: with `COc1ccc(S(=O)(=O)N(CC(=O)O)c2ccc(N(CC(=O)O)S(=O)(=O)c3ccc(OC)cc3)cc2)cc1` the figure was 980 nM.
The same measure, in the same setting: with `COc1ccc(S(=O)(=O)N(CC(=O)O)c2ccc(N(CC(=O)O)S(=O)(=O)c3ccc(OC)cc3)c3[nH]ccc23)cc1` the figure was 1300 nM.
With `COc1ccc(S(=O)(=O)N(CC(=O)O)c2ccc(N(CC(=O)O)S(=O)(=O)c3ccc(OC)cc3)c3ccccc23)cc1`, the Activity entry in the data set on Salmonella typhimurium [3] is “Non-Toxic”; with Salmonella typhimurium [4], “Non-Toxic”; with Salmonella typhimurium [5] it was “Non-Toxic”; with Salmonella typhimurium [6], “Non-Toxic”; with Escherichia coli, “Non-Toxic”; with Salmonella typhimurium [7] it was “Dose-dependent effect”. The Activity entry in the data set on Salmonella typhimurium [8] is on record as “Dose-dependent effect”. Besides, the solubility kinetic at 1 h in data set [1] was 440 µM (≈ 270 µg/mL). Moreover, the logD (commonly the decadic logarithm of the distribution of all forms, ionised or not, between an organic phase and buffer at a given pH) in [9] was -1.9. The Stability entry in data set [10] and in [11] was “Stable” each time.
On Keap1/Nrf2, `COc1ccc(S(=O)(=O)N(CC(=O)O)c2ccc(N(CC(=O)O)S(=O)(=O)c3ccc(OC)cc3)c3ncccc23)cc1` showed an IC50 of 101 nM. In [12], the Kd (as a rule, a measure of binding affinity in units of concentration) turned out to be 103 nM. The inhibition result in [13], in data set [14], in data set [16], in [17], in [18] and in data set [20] was “Active” each time. The inhibition result in [21], in [22], in [25] and in data set [26] was “Active” each time. The inhibition result in [15] and in [19] was “inactive” each time. The Activity result in the data set on HaCaT [23] and with HaCaT [24] was “Non-Toxic” in each case.
As for `COc1ccc(S(=O)(=O)N(CC(=O)O)c2cnc(N(CC(=O)O)S(=O)(=O)c3ccc(OC)cc3)c3ccccc23)cc1`, the Activity result in the data set with Salmonella typhimurium [3], in the data set on HaCaT [23], in the data set on HaCaT [24], with Salmonella typhimurium [4], with Salmonella typhimurium [5] and in the data set on Salmonella typhimurium [6] was “Non-Toxic” in each case. The Activity entry in the data set on Escherichia coli is given as “Non-Toxic”. In addition, the logD in data set [9] was -1.7.
`COc1ccc(S(=O)(=O)Nc2ccc(NS(=O)(=O)c3ccc(OC)cc3)c3[nH]ccc23)cc1` registered an IC50 on Keap1/Nrf2 of over 25000 nM.
In the case of `COc1ccc(S(=O)(=O)Nc2ccc(NS(=O)(=O)c3ccc(OC)cc3)c3ncccc23)cc1`, the IC50 against Keap1/Nrf2 was over 25000 nM.
Still for that read-out and setting: with `COc1ccc(S(=O)(=O)N(CC=CCN(CC(=O)O)S(=O)(=O)c2ccc(OC)cc2)CC(=O)O)cc1` (mixture of isomers) the figure was over 25000 nM.
With `COc1ccc(S(=O)(=O)Nc2ccc(NS(=O)(=O)c3ccc(OC)cc3)c3ccccc23)cc1`, in [1], the solubility kinetic at 1 h worked out at 5.4 µM (≈ 2.69 µg/mL). In data set [2], the remaining at 20 min, 200 µM was determined as 15%.
On to `COc1ccc(S(=O)(=O)Nc2nnc(NS(=O)(=O)c3ccc(OC)cc3)c3ccccc23)cc1`, for which the IC50 against Keap1/Nrf2 is over 25000 nM.
Same read-out and setting: next, `COc1ccc(S(=O)(=O)N(CC(=O)O)C(=O)c2ccccc2C(=O)N(CC(=O)O)S(=O)(=O)c2ccc(OC)cc2)cc1`: over 25000 nM; `COc1ccc(S(=O)(=O)N(CC(=O)O)c2ccc(N(CC(=O)O)S(=O)(=O)c3ccc(OC)cc3)nc2)cc1`: over 25000 nM.
